Measurements from ChEMBL document CHEMBL4811251 (Eur J Med Chem, 2021).

Columns and labels:
[1] = test system: MV4-11; assay: Induction of cell cylce arrest in human MV4-11 cells assessed as accumulation of cells at G1 phase at 10 uM after 72 hrs by RNase A/propidium iodide staining based flow cytometry (reference value: 64.41%); assay type: functional
Method in brief: (§1)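 MV4-11 cells were seeded at 8 × 10⁴, held overnight at 37 °C with 5% CO2, then treated 72 h at 3 or 10 µM against a DMSO diluent control. Pellets were fixed in 70% ethanol on ice for 15 min, then stained 1 h at room temperature with PI, 0.1 mg/mL RNase A and 0.05% Triton X-100. Sub-G1, G1, S and G2/M fractions were read by flow cytometry.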

[2] = test system: MV4-11; assay: Antiproliferative activity against human MV4-11 cells assessed as growth inhibition after 72 hrs by resazurin assay; assay type: functional
Method in brief: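 MV4-11 cells kept at 37 °C with 5% CO2 in ATCC-recommended medium plus 10% FBS. In-house resazurin viability assay after 72 h exposure. GI50 reported as mean ± standard deviation from at least two replicates.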

[3] = AUC in BALB/c mouse at 10 mg/kg, po measured upto 24 hrs by LC/MS/MS analysis; assay type: ADME, organism-based; parameters: route oral, dose 10 mg/kg, time <=24; settings: in vivo
[4] = Cmax in BALB/c mouse at 2 mg/kg, iv measured upto 24 hrs by LC/MS/MS analysis; assay type: ADME, organism-based; parameters: route intravenous, dose 2 mg/kg, time <=24; settings: in vivo
[5] = test system: MV4-11; assay: Induction of cell cylce arrest in human MV4-11 cells assessed as accumulation of cells at sub G1 phase at 3 uM after 72 hrs by RNase A/propidium iodide staining based flow cytometry (reference value: 1.58%); assay type: functional; method in brief: as §1
[6] = test system: U-937; assay: Antiproliferative activity against human U937 cells assessed as growth inhibition incubated for 72 hrs by MTT assay; assay type: functional
[7] = test system: MV4-11; assay: Induction of apoptosis in human MV4-11 cells assessed as late apoptotic cells at 10 uM after 72 hrs by Annexin V FITC/PI staining based flow cytometry analysis (reference value: 3.41%); assay type: functional
[8] = test system: MV4-11; assay: Induction of apoptosis in human MV4-11 cells assessed as necrotic cells at 3 uM after 72 hrs by Annexin V FITC/PI staining based flow cytometry analysis (reference value: 0.23%); assay type: functional
[9] = molecular target: Cyclin-dependent kinase 1/cyclin B1 (Homo sapiens) (UniProt P06493+P14635); assay: Inhibition of CDK1/Cyclin B (unknown origin) assessed as residual activity at 1 uM relative to control; assay type: protein-complex assay
Sequence of Cyclin-dependent kinase 1/cyclin B1 (Homo sapiens) (P06493 whole entry, looked up): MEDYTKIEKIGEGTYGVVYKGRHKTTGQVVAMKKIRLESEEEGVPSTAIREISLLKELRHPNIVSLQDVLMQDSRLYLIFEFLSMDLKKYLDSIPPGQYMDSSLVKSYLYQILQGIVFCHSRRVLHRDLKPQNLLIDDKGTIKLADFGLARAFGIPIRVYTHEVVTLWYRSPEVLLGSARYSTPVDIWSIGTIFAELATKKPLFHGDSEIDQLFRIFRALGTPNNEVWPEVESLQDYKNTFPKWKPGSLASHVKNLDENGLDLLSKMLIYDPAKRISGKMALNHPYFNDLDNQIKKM
Sequence of Cyclin-dependent kinase 1/cyclin B1 (Homo sapiens) (P14635 whole entry, looked up): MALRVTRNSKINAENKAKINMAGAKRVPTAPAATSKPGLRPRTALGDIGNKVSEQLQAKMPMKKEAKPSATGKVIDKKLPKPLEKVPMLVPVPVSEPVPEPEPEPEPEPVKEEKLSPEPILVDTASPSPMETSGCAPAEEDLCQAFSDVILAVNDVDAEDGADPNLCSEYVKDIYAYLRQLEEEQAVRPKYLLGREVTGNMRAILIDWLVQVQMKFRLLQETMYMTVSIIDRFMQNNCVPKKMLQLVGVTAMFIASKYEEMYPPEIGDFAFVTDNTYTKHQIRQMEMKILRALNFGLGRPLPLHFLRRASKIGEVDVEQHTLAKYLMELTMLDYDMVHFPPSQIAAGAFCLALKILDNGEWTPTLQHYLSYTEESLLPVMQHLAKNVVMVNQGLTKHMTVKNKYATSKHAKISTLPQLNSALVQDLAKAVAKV

[10] = test system: MDA-MB-468; assay: Antiproliferative activity against human MDA-MB-468 cells assessed as growth inhibition incubated for 72 hrs by MTT assay; assay type: functional
[11] = Half life in BALB/c mouse at 10 mg/kg, po measured upto 24 hrs by LC/MS/MS analysis; assay type: ADME, organism-based; settings: in vivo
[12] = test system: MV4-11; assay: Induction of apoptosis in human MV4-11 cells assessed as late apoptotic cells at 3 uM after 72 hrs by Annexin V FITC/PI staining based flow cytometry analysis (reference value: 3.41%); assay type: functional
[13] = Tmax in BALB/c mouse at 2 mg/kg, iv measured upto 24 hrs by LC/MS/MS analysis; assay type: ADME, organism-based; settings: in vivo
[14] = molecular target: Receptor-type tyrosine-protein kinase FLT3 (Homo sapiens) (UniProt P36888); assay: Inhibition of human FLT3 at 1 uM using EAIYAAPFAKKK as substrate incubated for 40 mins in presence of [gamma-33ATP] by scintillation counting based radiometry assay relative to control
Sequence of Receptor-type tyrosine-protein kinase FLT3 (Homo sapiens) (P36888 whole entry): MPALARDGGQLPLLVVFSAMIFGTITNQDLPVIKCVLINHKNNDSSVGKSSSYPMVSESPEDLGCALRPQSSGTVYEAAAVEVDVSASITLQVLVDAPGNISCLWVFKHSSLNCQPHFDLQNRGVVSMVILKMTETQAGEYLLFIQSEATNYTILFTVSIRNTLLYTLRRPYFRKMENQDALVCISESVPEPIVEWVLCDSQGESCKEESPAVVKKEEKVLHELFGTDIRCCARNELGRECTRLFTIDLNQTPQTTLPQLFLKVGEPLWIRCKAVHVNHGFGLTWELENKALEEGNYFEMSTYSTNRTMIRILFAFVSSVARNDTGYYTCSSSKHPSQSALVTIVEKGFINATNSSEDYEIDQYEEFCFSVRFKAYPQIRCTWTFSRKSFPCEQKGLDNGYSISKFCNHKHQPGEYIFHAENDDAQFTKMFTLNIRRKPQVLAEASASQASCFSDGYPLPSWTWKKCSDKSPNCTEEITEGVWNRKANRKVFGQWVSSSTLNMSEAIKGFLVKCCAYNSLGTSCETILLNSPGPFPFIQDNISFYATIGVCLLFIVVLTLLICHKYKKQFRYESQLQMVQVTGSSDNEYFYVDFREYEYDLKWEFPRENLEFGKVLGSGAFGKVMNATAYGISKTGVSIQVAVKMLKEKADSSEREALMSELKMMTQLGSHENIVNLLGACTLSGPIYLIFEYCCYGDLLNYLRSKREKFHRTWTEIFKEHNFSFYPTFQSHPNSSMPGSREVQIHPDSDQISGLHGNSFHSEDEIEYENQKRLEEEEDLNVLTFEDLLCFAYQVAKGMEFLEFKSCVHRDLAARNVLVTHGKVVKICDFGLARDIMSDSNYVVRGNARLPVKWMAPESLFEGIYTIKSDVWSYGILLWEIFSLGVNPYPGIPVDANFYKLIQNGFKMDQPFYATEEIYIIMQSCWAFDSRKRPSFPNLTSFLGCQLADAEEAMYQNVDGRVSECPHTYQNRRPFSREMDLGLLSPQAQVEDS

[15] = Tmax in Sprague-Dawley rat at 5 mg/kg, iv measured upto 24 hrs by LC/MS/MS analysis; assay type: ADME, organism-based; settings: in vivo
[16] = molecular target: Glycogen synthase kinase-3 alpha (Homo sapiens) (UniProt P49840); assay: Inhibition of GSK3alpha (unknown origin) assessed as residual activity at 1 uM relative to control
[17] = Cmax in Sprague-Dawley rat at 20 mg/kg, po measured upto 24 hrs by LC/MS/MS analysis; assay type: ADME, organism-based; parameters: route oral, dose 20 mg/kg, time <=24; settings: in vivo
[18] = molecular target: Protein kinase C theta (Homo sapiens) (UniProt Q04759); assay: Inhibition of PKC theta (unknown origin) assessed as residual activity at 1 uM relative to control
[19] = test system: MV4-11; assay: Induction of apoptosis in human MV4-11 cells assessed as viable cells at 10 uM after 72 hrs by Annexin V FITC/PI staining based flow cytometry analysis (reference value: 93.63%); assay type: functional; settings: read-out: Activity
[20] = molecular target: T1, Leucine-rich repeat serine/threonine-protein kinase 2 (Homo sapiens, UniProt Q5S007); assay: Inhibition of human LRRK2 at 1 uM using RLGRDKYKTLRQIRQ as substrate after 40 mins in presence of [gamma-33ATP] by scintillation counting based radiometry assay relative to control
T1 sequence (Q5S007 whole entry): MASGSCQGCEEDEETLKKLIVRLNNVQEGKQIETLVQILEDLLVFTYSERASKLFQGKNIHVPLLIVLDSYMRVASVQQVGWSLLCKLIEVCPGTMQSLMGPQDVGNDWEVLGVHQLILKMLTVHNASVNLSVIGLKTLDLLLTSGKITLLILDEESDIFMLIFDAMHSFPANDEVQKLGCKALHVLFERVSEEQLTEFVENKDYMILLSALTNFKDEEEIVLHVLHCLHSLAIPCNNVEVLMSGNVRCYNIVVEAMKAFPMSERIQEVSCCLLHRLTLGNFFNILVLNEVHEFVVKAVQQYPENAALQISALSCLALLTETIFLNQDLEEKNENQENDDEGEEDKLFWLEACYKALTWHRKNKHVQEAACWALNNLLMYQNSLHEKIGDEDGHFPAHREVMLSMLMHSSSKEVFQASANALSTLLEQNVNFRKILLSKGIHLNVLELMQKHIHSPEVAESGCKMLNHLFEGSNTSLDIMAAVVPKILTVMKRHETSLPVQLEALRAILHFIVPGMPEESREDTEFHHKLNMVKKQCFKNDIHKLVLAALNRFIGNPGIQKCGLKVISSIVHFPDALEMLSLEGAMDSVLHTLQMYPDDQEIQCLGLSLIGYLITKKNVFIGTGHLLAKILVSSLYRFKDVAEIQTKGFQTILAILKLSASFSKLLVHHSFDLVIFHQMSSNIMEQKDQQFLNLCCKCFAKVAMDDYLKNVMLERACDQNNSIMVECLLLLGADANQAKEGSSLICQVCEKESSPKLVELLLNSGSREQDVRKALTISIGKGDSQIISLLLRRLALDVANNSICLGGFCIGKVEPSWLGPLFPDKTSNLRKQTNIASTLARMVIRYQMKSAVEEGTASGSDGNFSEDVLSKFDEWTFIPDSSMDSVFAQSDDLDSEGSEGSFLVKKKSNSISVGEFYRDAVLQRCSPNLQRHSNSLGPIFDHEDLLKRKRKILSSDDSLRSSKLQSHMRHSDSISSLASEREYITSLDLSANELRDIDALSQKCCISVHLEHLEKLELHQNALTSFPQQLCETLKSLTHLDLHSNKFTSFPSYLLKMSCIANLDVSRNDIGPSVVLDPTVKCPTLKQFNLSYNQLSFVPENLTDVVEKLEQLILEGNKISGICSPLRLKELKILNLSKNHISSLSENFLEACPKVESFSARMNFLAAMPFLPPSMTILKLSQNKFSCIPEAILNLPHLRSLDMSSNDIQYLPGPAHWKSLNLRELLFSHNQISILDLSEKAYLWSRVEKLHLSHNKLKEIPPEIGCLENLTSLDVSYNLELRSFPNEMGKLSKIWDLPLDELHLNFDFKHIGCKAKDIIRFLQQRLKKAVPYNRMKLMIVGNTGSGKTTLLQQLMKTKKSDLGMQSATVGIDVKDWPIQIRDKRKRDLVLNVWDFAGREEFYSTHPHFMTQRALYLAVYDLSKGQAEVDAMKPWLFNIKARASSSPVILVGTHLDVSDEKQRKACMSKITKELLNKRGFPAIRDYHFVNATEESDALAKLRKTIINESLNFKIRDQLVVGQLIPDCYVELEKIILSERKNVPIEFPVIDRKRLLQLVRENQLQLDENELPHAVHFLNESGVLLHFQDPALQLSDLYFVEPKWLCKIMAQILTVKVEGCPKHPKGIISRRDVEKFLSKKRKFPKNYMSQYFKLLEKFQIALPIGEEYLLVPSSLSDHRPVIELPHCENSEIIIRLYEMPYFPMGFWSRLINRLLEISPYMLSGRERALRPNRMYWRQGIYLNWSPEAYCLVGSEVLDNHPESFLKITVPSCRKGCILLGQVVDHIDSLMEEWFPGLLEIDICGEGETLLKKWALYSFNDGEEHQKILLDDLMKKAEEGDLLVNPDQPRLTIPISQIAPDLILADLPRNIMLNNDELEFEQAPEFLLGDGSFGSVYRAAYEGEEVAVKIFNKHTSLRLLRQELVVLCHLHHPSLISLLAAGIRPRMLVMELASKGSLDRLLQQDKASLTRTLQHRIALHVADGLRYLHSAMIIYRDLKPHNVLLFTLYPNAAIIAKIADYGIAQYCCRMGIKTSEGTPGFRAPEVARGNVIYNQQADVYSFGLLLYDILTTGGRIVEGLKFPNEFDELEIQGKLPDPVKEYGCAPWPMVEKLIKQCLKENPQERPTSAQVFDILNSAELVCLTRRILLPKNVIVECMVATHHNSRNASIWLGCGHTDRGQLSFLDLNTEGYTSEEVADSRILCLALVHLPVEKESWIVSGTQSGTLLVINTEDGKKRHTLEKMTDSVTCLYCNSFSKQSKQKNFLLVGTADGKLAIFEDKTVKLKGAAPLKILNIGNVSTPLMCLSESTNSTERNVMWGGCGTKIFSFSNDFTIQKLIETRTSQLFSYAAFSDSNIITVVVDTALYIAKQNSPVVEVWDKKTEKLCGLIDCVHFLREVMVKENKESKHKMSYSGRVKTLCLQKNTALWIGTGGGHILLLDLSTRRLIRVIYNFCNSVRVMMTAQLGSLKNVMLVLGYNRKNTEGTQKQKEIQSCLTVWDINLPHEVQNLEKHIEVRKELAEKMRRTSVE

[21] = test system: MV4-11; assay: Induction of apoptosis in human MV4-11 cells assessed as early apoptotic cells at 3 uM after 72 hrs by Annexin V FITC/PI staining based flow cytometry analysis (reference value: 2.73%); assay type: functional
[22] = Volume of distribution at steady state in BALB/c mouse at 2 mg/kg, iv measured upto 24 hrs by LC/MS/MS analysis; assay type: ADME, organism-based; settings: in vivo, read-out: Vdss
[23] = test system: MV4-11; assay: Induction of cell cylce arrest in human MV4-11 cells assessed as accumulation of cells at G1 phase at 3 uM after 72 hrs by RNase A/propidium iodide staining based flow cytometry (reference value: 64.41%); assay type: functional; method in brief: as §1
[24] = test system: MV4-11; assay: Induction of apoptosis in human MV4-11 cells assessed as viable cells at 3 uM after 72 hrs by Annexin V FITC/PI staining based flow cytometry analysis (reference value: 93.63%); assay type: functional; settings: read-out: Activity
[25] = test system: MV4-11; assay: Induction of cell cylce arrest in human MV4-11 cells assessed as accumulation of cells at S phase at 10 uM after 72 hrs by RNase A/propidium iodide staining based flow cytometry (reference value: 18.81%); assay type: functional; method in brief: as §1
[26] = Volume of distribution at steady state in Sprague-Dawley rat at 5 mg/kg, iv measured upto 24 hrs by LC/MS/MS analysis; assay type: ADME, organism-based; settings: in vivo, read-out: Vdss
[27] = Oral bioavailability in Sprague-Dawley rat at 20 mg/kg measured upto 24 hrs by LC/MS/MS analysis; assay type: ADME, organism-based; settings: in vivo
[28] = test system: MV4-11; assay: Induction of cell cylce arrest in human MV4-11 cells assessed as accumulation of cells at S phase at 3 uM after 72 hrs by RNase A/propidium iodide staining based flow cytometry (reference value: 18.81%); assay type: functional; method in brief: as §1
[29] = test system: MV4-11; assay: Induction of cell cylce arrest in human MV4-11 cells assessed as accumulation of cells at sub G1 phase at 10 uM after 72 hrs by RNase A/propidium iodide staining based flow cytometry (reference value: 1.58%); assay type: functional; method in brief: as §1
[30] = Half life in Sprague-Dawley rat at 20 mg/kg, po measured upto 24 hrs by LC/MS/MS analysis; assay type: ADME, organism-based; settings: in vivo
[31] = molecular target: Glycogen synthase kinase-3 beta (Homo sapiens) (UniProt P49841); assay: Inhibition of GSK3beta (unknown origin) assessed as residual activity at 1 uM relative to control
Sequence of Glycogen synthase kinase-3 beta (Homo sapiens) (P49841 whole entry, looked up): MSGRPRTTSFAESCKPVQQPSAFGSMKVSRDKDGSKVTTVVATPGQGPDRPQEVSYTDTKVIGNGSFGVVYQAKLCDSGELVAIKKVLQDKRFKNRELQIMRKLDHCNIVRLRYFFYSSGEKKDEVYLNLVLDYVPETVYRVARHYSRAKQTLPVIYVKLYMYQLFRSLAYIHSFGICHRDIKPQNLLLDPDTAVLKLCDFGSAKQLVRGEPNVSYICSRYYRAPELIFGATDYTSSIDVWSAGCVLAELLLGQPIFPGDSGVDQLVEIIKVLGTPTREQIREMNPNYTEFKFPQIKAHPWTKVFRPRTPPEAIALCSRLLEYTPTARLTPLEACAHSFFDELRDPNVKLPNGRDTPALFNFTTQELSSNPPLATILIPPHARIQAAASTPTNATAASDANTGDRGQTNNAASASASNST

[32] = molecular target: T1, Leucine-rich repeat serine/threonine-protein kinase 2; assay: Inhibition of human LRRK2 using RLGRDKYKTLRQIRQ as substrate after 40 mins in presence of [gamma-33ATP] by scintillation counting based radiometry assay
[33] = test system: MOLM-13; assay: Antiproliferative activity against human MOLM-13 cells assessed as growth inhibition incubated for 72 hrs by MTT assay; assay type: functional
[34] = Tmax in BALB/c mouse at 10 mg/kg, po measured upto 24 hrs by LC/MS/MS analysis; assay type: ADME, organism-based; settings: in vivo

GI50 [2]: 600 nM
AUC at 24 h [3]: 2.56 µM·h
Cmax [4]: 4.16 µM
GI50 [6]: 4880 nM
Activity [9]: 61%
GI50 [10]: 650 nM
half-life [11]: 206 min
Tmax [13]: 3 min
inhibition [14]: > 50%
Tmax [15]: 1.8 min
Activity [16]: 61%
Cmax [17]: 3.2 µM
Activity [18]: 61%
inhibition [20]: > 50%
Vd [22]: 1.24 L/kg
Vd [26]: 1.57 L/kg
bioavailability [27]: 70%
half-life [30]: 419 min
Activity [31]: 61%
Ki [32]: 51 nM
GI50 [33]: 5110 nM
Tmax [34]: 20.4 min
SMILES: Nc1ncc(-c2cc3ccccc3o2)c(N2CCC3(CCNC3=O)CC2)c1Cl
Activity [1]: 90.92%
Activity [5]: 1.73%
Activity [7]: 14.01%
Activity [8]: 0.42%
Activity [12]: 8.24%
viability at 10 µM [19]: 83.4%
Activity [21]: 1.81%
Activity [23]: 75.73%
viability at 3 µM [24]: 89.5%
Activity [25]: 1.8%
Activity [28]: 10.03%
Activity [29]: 4.89%
